NPY Y2 blocker = NPY-Y2 (human) receptor antagonism; P49146; NPY-Y2 expressing cells, antagonist mode; inhibition, % at 2.7 µM; 140,000 compounds, 0.99% hits; AID 793;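 also: 0% = vehicle with agonist challenge and 100% = reference antagonist with challenge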
NPY-Y1 PAM-ag = potentiates or activates human NPY-Y1 receptor; 220,000 compounds, 0.37% hits; AID 1304; P25929; NPY-Y1 expressing cells, potentiator/agonist activation; activation, % at 3.6 µM; in the data active = activation above about 33%, passing the limit was not always enough;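 also: cells stimulated with NPY at EC10 then isoproterenol at EC100; 0% = low agonist plus stimulus and 100% = saturating agonist plus stimulus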
Target sequence (P25929 whole entry, looked up): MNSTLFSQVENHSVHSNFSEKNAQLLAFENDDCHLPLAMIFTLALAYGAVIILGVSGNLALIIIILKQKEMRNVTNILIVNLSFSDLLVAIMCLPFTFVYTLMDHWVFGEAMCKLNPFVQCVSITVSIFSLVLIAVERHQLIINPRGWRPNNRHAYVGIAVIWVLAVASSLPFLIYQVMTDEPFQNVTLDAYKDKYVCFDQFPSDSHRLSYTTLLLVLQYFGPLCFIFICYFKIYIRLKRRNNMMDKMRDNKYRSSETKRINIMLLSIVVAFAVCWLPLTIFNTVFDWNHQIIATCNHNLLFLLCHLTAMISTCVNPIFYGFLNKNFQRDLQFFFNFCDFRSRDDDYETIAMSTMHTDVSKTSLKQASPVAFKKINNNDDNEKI
EP2 mod = modulators of human EP2 prostaglandin E2 receptor. AID 940. induction, % at 25 µM. EP2-expressing cells, cAMP HTRF FRET, PGE2 co-stimulation. 260,000 compounds, 0.83% hits;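 active = compounds whose cAMP rise, as percent of the full-agonist control response, exceeds 60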;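 also: rat C6 glioma line stably carrying human EP2 under a CMV promoter; the protocol text gives 20 µM as final concentration; 100% = response of wells given 1 µM PGE2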
PGE2 EP2 inh = blocks the human prostaglandin E2 receptor EP2; inhibition, % at 25 µM; C6 glioma cells expressing human EP2, cAMP TR-FRET; cells stimulated with saturating PGE2; 260,000 compounds, 0.52% hits;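 active = percent inhibition above 40 after rounding to a whole number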;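 also: rat C6 glioma host cells with rolipram phosphodiesterase inhibitor present; the protocol text gives 20 µM as final concentration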
NPY Y1 blocker = NPY-Y1 (human) receptor antagonism; HEK293-CNG Y1 cells, membrane potential fluorescence; NPY at EC95, then isoproterenol; P25929; AID 1040; inhibition, % at 3.6 µM; 200,000 compounds, 1% hits;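 active = inhibition above the campaign mean inhibition of all tested compounds plus 3 SD, cut at about 20% in these data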;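 also: 0% = DMSO wells given NPY plus isoproterenol and 100% = isoproterenol alone without NPY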
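Test system – HEK293 Y1/CNG channel cell line · Also added – NPY agonist 25 nM, then isoproterenol 1 µM plus Ro 20-1724 25 µM · Compound dosing – one concentration, 3.6 µM, in 0.4% DMSO · Schedule – compound incubation 1 h at room temperature, readout 45 min post-stimulation · Technique – fluorescence, membrane potential probe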
NPY2 pot ag = potentiators or agonists of human neuropeptide Y receptor Y2 | P49146 | cells expressing NPY-Y2, potentiator/agonist read-out | activation, % at 3.6 µM | 220,000 compounds, 0.45% hits | AID 1359; in the data active = activation above about 27%;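 also: cells stimulated with NPY near EC25 plus isoproterenol at EC100; 0% = vehicle plus submaximal agonist and 100% = vehicle plus saturating agonist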
NPY-Y1 ant conf = confirmation of human neuropeptide Y receptor Y1 antagonists. shares compounds with NPY Y1 blocker. HEK293-CNG NPY-Y1, membrane potential fluorescence, cAMP; NPY challenge against isoproterenol-raised cAMP. inhibition, % at 3.6 µM. 1,200 compounds, 21% hits. AID 1254; in the data active = inhibition above about 20%;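 also: 0% = vehicle with agonist plus stimulus and 100% = stimulus alone without agonist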
NPY2 antag ctr = human NPY-Y2 antagonism in NPY-Y1 counter-screen; inhibition, % at 3.6 µM; AID 1255; HEK293 NPY-Y2 CNG membrane potential fluorescence; cells given NPY, then isoproterenol; shares compounds with NPY Y1 blocker; 1,200 compounds, 28% hits;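 also: 0% = DMSO with agonist challenge and 100% = reference antagonist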
An asterisk follows results filed as active; · = no result given; ! = not active in a repeat. This is a sample that favours compounds with a hit; in the whole collection about 2.8% have one here. Rule as the data show it, unless noted: active = inhibition above about 17%; inactive = the rest.

SMILES	NPY Y2 blocker	NPY-Y1 PAM-ag	EP2 mod	PGE2 EP2 inh	NPY Y1 blocker	NPY2 pot ag	NPY-Y1 ant conf	NPY2 antag ctr
CCc1nnc(NC(=O)c2ccc(S(=O)(=O)N3CCCCCC3)cc2)s1	0	8	22	14	61*	3	-4	0
COc1ccc(-c2ccc(CCC(=O)O)n2-c2ccccc2O)cc1	·	-4	17	7	·	-9	·	·
CC1=CC(C)(C)N(C(=O)CNC2CCCCC2)c2cc(C)ccc21	·	-2	25	7	25*	-5	21*	7
CSCCC(NC(=O)c1ccco1)C(=O)OC(C)C(=O)NC(=O)NC1CCCCC1 (centres undefined)	2	-27	4	8	25*	-21	8	8
Cc1cc(C)n(C(=O)C2CCCN2S(=O)(=O)c2ccc(Cl)cc2)n1 (centres undefined)	-1	13	50	·	25*	-11	-1	1
CCOC(=O)C(=CNc1ccccc1Cl)C(=O)OCC	·	11	20	9	·	9	·	·
Cc1cc(=O)n2c(C(=O)Nc3ccc(C(=O)OC(C)C)cc3)c(C(=O)Nc3ccccc3)sc2n1	·	-136	-4	8	25*	-48	35*	29*
COc1ccc(C2(NC(=O)C3OCOc4ccccc43)CCCC2)cc1 (centres undefined)	·	·	-77	2	·	·	·	·
CCN(CC)c1ccc(NC(=O)c2cnn3c2NC(c2ccc(C)cc2)CC3C(F)F)cc1 (centres undefined)	·	·	-10	12	·	·	·	·
COc1cc(NS(=O)(=O)c2ccc(NC(=S)NC(=O)c3ccco3)cc2)nc(OC)n1	·	2	-17	21	·	4	·	·
Cc1nn(-c2ccc(F)cc2)c2[nH]c(=O)c(CNCCO)cc12	·	·	6	6	·	·	·	·
CC(/C=C/c1ccc(C)o1)=C\C(=O)O	8	-4	47	5	22*	6	4	6
Cc1ccc(-c2nnc(N3CCC(C)CC3)c3ccccc23)cc1C	·	-25	31	9	26*	-10	9	14
Cc1ccc(C(=O)N2c3ccccc3N(Cc3ccccc3)C(=O)C2(C)C)cc1	10	-40	31	3	30*	35	13	7
CC1CCN(c2ccc(NC(=O)c3ncoc3-c3cccc(F)c3)cc2C(N)=O)CC1	·	·	-27	3	·	·	·	·
CC(C)(CO)NS(=O)(=O)c1ccc2c(c1)NC(=O)C(C)(C)O2	·	·	-53	7	·	·	·	·
Cc1cc2c(o1)c1cnn(CC(=O)N3CCCCC3)c(=O)c1n2C(C)C	·	·	-35	·	·	·	·	·
COc1ccc(OC)c(CNc2nc3ccccc3n2CCN2CCCCC2)c1	15	-20	-20	7	33*	-6	22*	18*
CC1CN(c2cc(-c3ccccc3)c3ccccc3n2)CC(C)O1 (centres undefined)	5	-19	54	10	10	-10	·	·
Cc1cc2cc3c(cc2nc1SCC(=O)NC1CCCCC1)OCO3	·	·	29	10	·	·	·	·
C=CCSc1nnc(-c2cc3c(s2)-c2ccccc2CC3)o1	7	-38	17	11	21*	-28	9	5
O=c1[nH]c2cc3c(cc2cc1CN(CCO)C(=S)Nc1ccc(F)cc1)OCCO3	·	·	-64	9	·	·	·	·
CCOc1ccc(NC(=O)c2cc3c(n(-c4ccc(C)cc4)c2=O)CCCC3=O)cc1	·	·	-16	10	·	·	·	·
O=C(c1ccco1)N1CCN(C(=O)N2c3ccccc3Sc3ccccc32)CC1	10	-35	6	15	20	-27	·	·
CC(=O)N1CCCc2cc(C(O)CN3CCC(C(C)(C)C)CC3)ccc21 (centres undefined)	·	·	-19	8	·	·	·	·
Cc1ccc(Nc2c(-c3ccc(N4CCOCC4)cc3)nc3cnccn23)cc1	·	14	-80	9	·	4	·	·
O=C(C1CC1)N1N=C(c2ccccc2)CC1(O)C(F)(F)F (centres undefined)	·	·	-16	9	·	·	·	·
COC(=O)c1ccccc1NC(=O)c1ccccc1SC	0	-21	23	10	11	3	·	·

Source: PubChem
